Bioassay records: PubChem, several laboratories
PABP polyA inh: blocks human PABP binding to poly(A) RNA. fluorescence polarization. calls only at 35 µM. actives 1% (n = 290,000); call rule not given here;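 further: calls also rest on retests at 20 µM and on dose response follow-up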
PABP1 MLLE inh: blocks PAM2 peptide binding to the PABP1 MLLE domain; P11940; actives 0.36% (n = 360,000); inhibition, % at 20 µM; GST-MLLE / FITC-PAM2 fluorescence polarization; AID 588489; in the data active means inhibition above about 35%, passing the limit was not always enough;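 further: plate controls were DMSO wells with GST-MLLE for no effect and wells lacking GST-MLLE protein for full effect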
RBBP9 inhibitor: inhibitors of human serine hydrolase RBBP9 | O75884 | recombinant RBBP9, FP-Rh probe fluorescence polarization | inhibition, % at 7.94 µM | actives 0.2% (n = 220,000);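 active means inhibition above the campaign mean of all tested compounds plus 3 SD, cut at about 14% in these data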;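 further: plate controls were DMSO wells with RBBP9 for no effect and wells lacking RBBP9 protein for full effect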
Target sequence (O75884 whole entry, looked up): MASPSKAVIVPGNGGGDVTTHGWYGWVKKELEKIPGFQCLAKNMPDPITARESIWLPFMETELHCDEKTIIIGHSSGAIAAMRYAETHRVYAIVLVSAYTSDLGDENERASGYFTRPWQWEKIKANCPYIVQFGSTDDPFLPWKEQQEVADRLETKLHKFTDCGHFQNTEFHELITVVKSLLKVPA
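Measured by: FP readout at 525/598 nm; material: recombinant human RBBP9; also added: Serine-hydrolase probe FP-Rh, 375 nM pre-mixing; medium: Tris buffer pH 8.0, NaCl, Pluronic; replication: one well per compound; doses: one concentration, 7.94 µM nominal, 0.794% DMSO; timing: preincubation 30 min plus labeling 45 min at 25 °C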
eIF4H inh: inhibitors of RNA binding by human eIF4H | inhibition, % at 35 µM | eIF4H fluorescence polarization binding assay | actives 0.94% (n = 290,000) | Q15056; call rule not given here;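 further: calls also rest on retests at 20 µM and on dose response follow-up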
TCR CD3 inh: inhibitors of human TCR-CD3 interaction. actives 0.37% (n = 360,000). inhibition, % at 9.4 µM. TAMRA-labeled TCR probe fluorescence, biochemical;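 further: recombinant mutant TCR 2C K166C tagged with TAMRA read by polarization; 0% = receptor in buffer alone and 100% = receptor with positive control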
BSA TAMRA ctr: interferes with TAMRA-BSA probe, flagging TCR-CD3 hits; inhibition, % at 9.4 µM; shares compounds with TCR CD3 inh; TAMRA-labeled BSA probe fluorescence counterscreen; AID 652035; actives 10% (n = 1,200); in the data active means inhibition above about 23%;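 further: 0% = buffer low control and 100% = reference high control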
TCR-CD3 conf: confirmation of human TCR-CD3 interaction inhibitors. shares compounds with TCR CD3 inh. TAMRA-labeled TCR probe fluorescence binding assay. inhibition, % at 9.4 µM. actives 48% (n = 1,200). AID 652036
Numbers without * were called inactive. In the library only some 1.6% were active in any assay of this set; here they are far more common. Unless noted, no stated cut-off is given here; in the data, active means inhibition above about 19%; inactive means the rest.

Screening O=S(=O)(c1cc(O)ccc1O)c1cccc2c(S(=O)(=O)c3cc(O)ccc3O)cccc12 returned PABP1 MLLE inh -6.8, TCR CD3 inh 24.7*, BSA TAMRA ctr -8.8 and TCR-CD3 conf 12.2.
`Cn1nc(C(C)(C)C)cc1C(=O)O` gave PABP polyA inh inactive, PABP1 MLLE inh 8.4, RBBP9 inhibitor 0.8, eIF4H inh -10.4 and TCR CD3 inh -2.0.
For CCCC(=O)NC(=S)Nc1c(C)cc(Br)cc1C the results were PABP1 MLLE inh 19.2, RBBP9 inhibitor -0.9 and TCR CD3 inh 0.1.
Screening O=C(CSC1=NCCS1)NC(NC(=O)CSC1=NCCS1)c1ccccc1 returned PABP polyA inh inactive, PABP1 MLLE inh 20.7, RBBP9 inhibitor -7.8, eIF4H inh -6.1 and TCR CD3 inh -6.8.
Screening CC1(OC(=O)c2ccco2)C(=O)C=C2C=C(C3CC3)OC=C2C1=O (stereo not given) returned PABP1 MLLE inh 32.2, TCR CD3 inh 56.7*, BSA TAMRA ctr 56.0* and TCR-CD3 conf 36.9*.
For CCOC(=O)C1=C(O)/C(=C/c2ccc(OCC(=O)O)c(OCC)c2)SC1=Nc1ccccc1 the results were PABP polyA inh inactive, PABP1 MLLE inh 14.7, RBBP9 inhibitor -5.5, eIF4H inh 7.6 and TCR CD3 inh -9.4.
Screening O=C(N/N=C/c1c(O)n(-c2ccc(Cl)cn2)c(=O)c2ccccc12)C1CC1 returned PABP polyA inh inactive, PABP1 MLLE inh -30.6, RBBP9 inhibitor -6.2, eIF4H inh -1.8, TCR CD3 inh 22.7*, BSA TAMRA ctr -10.7 and TCR-CD3 conf 26.1*.
Screening Cc1cc(S(=O)(=O)Nc2c(NC3CCCCC3)c3ccccc3oc2=O)ccc1F returned PABP polyA inh inactive, PABP1 MLLE inh 20.2, eIF4H inh -6.3, TCR CD3 inh 19.1*, BSA TAMRA ctr 4.2 and TCR-CD3 conf 3.4.
Screening Cc1cc(C)c(-c2cc(NC(=O)COC(=O)c3ccc(NC(=O)CC#N)cc3)n(-c3ccccc3)n2)cc1C returned PABP1 MLLE inh -7.1, TCR CD3 inh 61.1*, BSA TAMRA ctr 16.1 and TCR-CD3 conf 43.0*.
CC(C)(C)C(=O)Nc1ccc(C(=O)N/N=C/c2ccccc2OC(=O)c2ccc(Cl)cc2)cc1 was read as PABP polyA inh inactive, PABP1 MLLE inh 3.6, RBBP9 inhibitor -13.0, eIF4H inh 0.7, TCR CD3 inh 25.5*, BSA TAMRA ctr 24.8* and TCR-CD3 conf 42.9*.
CCOc1ccc(Nc2ccc(N)c(S(=O)(=O)O)c2)cc1 was read as PABP1 MLLE inh 26.9, TCR CD3 inh 42.4*, BSA TAMRA ctr 2.2 and TCR-CD3 conf 20.9*.
Screening C[C@](N)(Cc1ccc(O)c(O)c1)C(=O)O returned PABP polyA inh inactive, PABP1 MLLE inh -12.4, RBBP9 inhibitor 5.8, eIF4H inh 96.4, TCR CD3 inh 22.0*, BSA TAMRA ctr -4.7 and TCR-CD3 conf 2.1.
For CCCCNc1cccc2c1S(=O)(=O)N[C@@H](Cc1ccccc1)CO2 the results were TCR CD3 inh -2.3.
`CCOc1ccccc1CNc1ccc(O)cc1` gave PABP polyA inh active, PABP1 MLLE inh 4.0, RBBP9 inhibitor 6.0, eIF4H inh 51.0, TCR CD3 inh 20.5*, BSA TAMRA ctr 6.4 and TCR-CD3 conf 6.4.
`CC(=O)c1ccc(OC2(C)CCN(Cc3cc4ccccc4[nH]3)C2)cc1` (stereo not given) gave PABP1 MLLE inh -9.6, TCR CD3 inh 30.7*, BSA TAMRA ctr 1.9 and TCR-CD3 conf 2.9.
Cc1[nH]n(-c2ccccc2)c(=O)c1N=Nc1ccccc1O was read as PABP polyA inh inactive, PABP1 MLLE inh -4.5, RBBP9 inhibitor -9.0, eIF4H inh 11.6, TCR CD3 inh 27.7*, BSA TAMRA ctr -4.2 and TCR-CD3 conf 19.9*.
For O=C1CC(c2ccc(O)c(O)c2)Oc2c1ccc(O)c2O (stereo not given) the results were PABP polyA inh active, PABP1 MLLE inh -10.2, eIF4H inh 94.3*, TCR CD3 inh 27.7*, BSA TAMRA ctr -22.9 and TCR-CD3 conf 33.1*.
Screening CN(N=Cc1ccc(N(C)C)cc1)C(=O)c1ccccc1N returned TCR CD3 inh -3.4.
Screening CC/C(=C/c1sc2ccc(C)cc2[n+]1CCCS(=O)(=O)[O-])SC returned PABP polyA inh inactive, RBBP9 inhibitor 1.3, eIF4H inh -0.4 and TCR CD3 inh 3.6.
Cc1cccc(C(=O)Oc2ccccc2/C=N/NC(=O)c2ccc(NC(=O)C(C)(C)C)cc2)c1 was read as PABP polyA inh inactive, PABP1 MLLE inh 12.7, RBBP9 inhibitor -10.8, eIF4H inh -4.9, TCR CD3 inh 23.7*, BSA TAMRA ctr 16.6 and TCR-CD3 conf 43.4*.
For COc1ccc2c(c1)[C@@H](NC(=O)c1ccncc1)[C@@H]1Cc3ccccc3[C@H]21 the results were TCR CD3 inh -0.2.
O=C(c1cc2c(s1)CCCCC2)N1CCN(c2ncccn2)CC1 was read as PABP polyA inh inactive, PABP1 MLLE inh -0.3, RBBP9 inhibitor -6.7, eIF4H inh -5.8 and TCR CD3 inh 1.6.
Screening C[C@@H]1CN(c2ccc(N3CCNC[C@H]3C)cc2C#N)CCN1Cc1ccccc1 returned TCR CD3 inh 5.0.
`Cc1ccc(NC(=O)CCn2c(=S)oc3ccccc32)cc1` gave PABP polyA inh inactive, PABP1 MLLE inh -1.6, RBBP9 inhibitor -9.3, eIF4H inh -7.4 and TCR CD3 inh -1.5.
`C=CCCC1CN(Cc2ccc(OC)cc2)S(=O)(=O)c2c(Oc3cc(C)c(C)c(C)c3)cccc2O1` (stereo not given) gave TCR CD3 inh 4.9.
For CCCCOCCCNC(=O)C[C@H]1C[C@@]2(C(=O)OC)C(=C[C@H](C(C)C)O[C@@H]2C2CC2)N(Cc2ccccc2)C1=O the results were TCR CD3 inh -5.4.
COC(=O)C1=C(C)N(Cc2ccc(C(F)(F)F)cc2)C(=NCc2ccc3c(c2)OCO3)NC1c1ccccc1 (stereo not given) was read as TCR CD3 inh 0.8.
Cc1ccc(C2=NC(=O)/C(=C/c3cc(O)c(O)c(Br)c3)S2)cc1 was read as PABP polyA inh active, PABP1 MLLE inh 5.2, RBBP9 inhibitor -42.4, eIF4H inh 56.4*, TCR CD3 inh 33.3*, BSA TAMRA ctr -9.9 and TCR-CD3 conf 46.7*.
COc1ccc(C(=O)OCC(=O)Nc2ncc([N+](=O)[O-])s2)cc1OC was read as PABP1 MLLE inh 0.1, TCR CD3 inh 20.6*, BSA TAMRA ctr -19.1 and TCR-CD3 conf 7.6.
`CC(=O)N1CCN(c2ccc(N3CCN(C(C)=O)[C@H](C)C3)c(C)c2)[C@@H](C)C1` gave TCR CD3 inh -3.3.
COCCCNC(=O)c1nnn2c1nc(N)c1cc(Cl)ccc12 was read as TCR CD3 inh 0.8.
Cc1cccn2c(=O)c3cc(C(N)=S)c(=N)n(CCCN4CCOCC4)c3nc12 was read as PABP polyA inh active, PABP1 MLLE inh 19.4, RBBP9 inhibitor -4.7, eIF4H inh 74.8*, TCR CD3 inh 22.5*, BSA TAMRA ctr -6.3 and TCR-CD3 conf 9.3.
